# This is a sample that favours compounds with a hit; in the whole collection about 1.4% have one here.
# RBBP9 inh – human RBBP9 hydrolase inhibition. O75884. recombinant RBBP9, FP-Rh probe fluorescence polarization. inhibition, % at 7.94 µM. 0.2% of 220,000 active;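 active = inhibition above the campaign mean of all tested compounds plus 3 SD, cut at about 14% in these data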;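 note: plate controls were DMSO wells with RBBP9 for no effect and wells lacking RBBP9 protein for full effect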
#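 Test system – recombinant human RBBP9 · Input – RBBP9 2.5 µM in dispensing solution, pre-mixing · Medium – Tris buffer pH 8.0, NaCl, Pluronic · Schedule – preincubation 30 min plus labeling 45 min at 25 °C · Measured by – fluorescence polarization · Measure – % inhibition · Controls – DMSO and no-protein wells · Replicates – one well per compound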
# SIAE inh – human SIAE inhibition, primary screen; inhibition, % at 9.66 µM; AID 1053197; 0.69% of 370,000 active; Q9HAT2; SIAE FP-Rh probe binding, fluorescence polarization;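 active = inhibition above a cutoff: mean of compounds within the control limits plus 3 SD of those, cut at about 17% in these data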;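 note: 0% = plate median of compound wells and 100% = probe without SIAE protein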
# Target sequence (Q9HAT2 whole entry, looked up): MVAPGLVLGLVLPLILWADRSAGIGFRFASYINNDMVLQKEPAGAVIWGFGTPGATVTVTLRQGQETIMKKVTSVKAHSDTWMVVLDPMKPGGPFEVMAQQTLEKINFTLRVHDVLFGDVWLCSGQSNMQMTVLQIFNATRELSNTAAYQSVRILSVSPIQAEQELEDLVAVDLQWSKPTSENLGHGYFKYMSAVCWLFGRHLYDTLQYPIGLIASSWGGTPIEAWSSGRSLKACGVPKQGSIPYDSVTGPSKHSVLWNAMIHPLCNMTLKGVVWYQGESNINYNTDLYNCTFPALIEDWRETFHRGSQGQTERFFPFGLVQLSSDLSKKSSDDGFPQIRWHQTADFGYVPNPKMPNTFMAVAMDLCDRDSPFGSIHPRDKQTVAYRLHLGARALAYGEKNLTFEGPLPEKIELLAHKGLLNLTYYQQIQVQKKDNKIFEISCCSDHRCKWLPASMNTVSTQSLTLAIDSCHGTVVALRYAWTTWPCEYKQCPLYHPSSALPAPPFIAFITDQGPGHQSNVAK
# HTRA1 inhibitor – blocks human HTRA1 serine peptidase; inhibition, % at 5.96 µM; recombinant HTRA1, FP-rhodamine activity-based probe, fluorescence polarization; 0.5% of 340,000 active; in the data active = inhibition above about 36%;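 note: 0% = enzyme with DMSO and 100% = wells lacking enzyme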
# ABHD4 inh – inhibitors of mouse ABHD4. inhibition, % at 8.92 µM. purified mABHD4, FP-Rh probe fluorescence polarization. 0.54% of 370,000 active. Q8VD66. AID 720543;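 active = inhibition exceeding the mean over every tested compound plus 3 SD, cut at about 30% in these data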;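 note: 0% = plate median of compound wells and 100% = S159A mutant with DMSO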
#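 Test system: mABHD4 protein; Read-out basis: % inhibition; Incubation: 45 min + 60 min at 25 °C; Repeats: single replicate; Technique: fluorescence polarization with parallel and perpendicular emission, 525/598 nm; Compound: 8.92 µM, single dose; Benchmarks: full inhibition S159A mutant plus DMSO, zero as sample-well median.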
# RBBP9 inh conf – human RBBP9 inhibition, confirmation | shares compounds with RBBP9 inh | recombinant RBBP9, FP-Rh probe fluorescence polarization | inhibition, % at 7.94 µM | 36% of 410 active | AID 1537;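 active = inhibition above the hit cutoff derived for the primary screen, cut at about 15% in these data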;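 note: 0% = RBBP9 with DMSO and 100% = wells lacking RBBP9 protein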
# Active calls of the source: *; . = no result given.
SMILES,RBBP9 inh,SIAE inh,HTRA1 inhibitor,ABHD4 inh,RBBP9 inh conf
CC1(C)NC(=O)NC2(C)NC(=O)NC(C)(C)C12 (configuration not stated),20*,-5,-2,1,11
COC(=O)c1cc(-c2cccc3c2sc2ccccc23)c(=O)n2c1CCC2,.,1,.,6,.
C/C(=N\OC(=O)c1ccc(Cl)cc1)c1nccs1,34*,2,2,-2,80*
Cc1ccc(N=Nc2ccc3ccccc3c2O)cc1,.,-7,11,-1,.
CN(C)CCCCCCCCCCC(=O)/C=N/O,3,16,6,-1,.
O=C(O[C@@H]1OC2COC(=O)c3cc(O)c(O)c(O)c3-c3c(cc(O)c(O)c3O)C(=O)O[C@@H]([C@H]1O)[C@@H]2O)c1cc(O)c(O)c(O)c1,19*,.,41*,.,32*
Cc1cnc([N+](=O)[O-])n1CCOC(=O)NC(=O)c1ccccc1Cl,14*,0,4,-1,8
O=c1c(-c2ccco2)[n+]([O-])c2ccccc2n1OCc1ccccc1F,15*,-2,5,1,4
COc1ccc(O)c(/C=N/Nc2nc3ccccc3[nH]2)c1,4,12,-4,21,.
CCc1ccc(S(=O)(=O)/N=C2\C=C(NS(=O)(=O)c3ccccc3)C(=O)c3ccccc32)cc1,.,-2,7,28,.
Cc1c(C)n(CCc2ccccc2)c2ncnc(NN)c12,.,1,0,3,.
CCOC(=O)[C@]12CCCC3=C1N(CCC3)C(=O)[C@@H](CC(=O)N1CCN(C(=O)C3CC3)CC1)C2,.,-4,.,3,.
Cc1cccc(OCC(=O)NCc2ccccc2)c1,.,-5,2,9,.
Cc1ccc(S(=O)(=O)N2C[C@]3(O)C[C@@H]4C(=O)N(c5ccccc5)C(=O)[C@@H]4C[C@]3(OC(=O)Nc3cccs3)C2)cc1,.,5,0,2,.
O=C(CN1CCN(C(c2ccccc2)c2ccccc2)CC1)NCc1ccccc1,14*,-1,-13,-2,6
CCOc1ccc(S(=O)(=O)Nc2cc(Sc3ncn[nH]3)c3oc(=O)sc3c2)cc1,22*,.,.,.,20*
CCCC(=O)n1nc(-c2ccc(C)cc2)nc1NCc1ccco1,17*,8,36,0,9
O=C(CCCN1CCN(c2ccccc2)CC1)c1ccc(F)cc1,.,-5,7,-8,.
C/C(=N/OC(=O)c1ccc(C)cc1)c1cccs1,16*,-4,-4,-1,18*
CCCCOc1ccc(C2OC34CCCCC3C(C#N)(C#N)C2(C#N)C(=N)O4)cc1 (configuration not stated),9,.,25,.,.
COc1ccc(-c2cc(O)cc(O)c2)cc1,35*,2,-2,4,5
NC1=NC(=O)CC(C(=O)NCc2ccccc2)S1 (configuration not stated),14*,0,8,6,9
CC(=O)N(c1ccc2oc(=O)sc2c1)S(=O)(=O)c1ccccc1,17*,-6,15,10,5
COCCNc1nc(Oc2ccc(NC(C)=O)cc2)c2sc(-c3ccccc3)cc2n1,.,-10,.,-7,.
CC1=NNC(=O)C1C(c1ccc(Cl)cc1)C(C#N)C#N (configuration not stated),22*,0,.,-8,-1
SMILES,RBBP9 inh,SIAE inh,HTRA1 inhibitor,ABHD4 inh,RBBP9 inh conf
Cc1nnc(Sc2cc(NCCCO)c([N+](=O)[O-])c3nonc23)s1,22*,6,3,18,30*
C=C(C)COc1ccc(-c2nc(N)ncc2-c2ccc(Cl)cc2)c(O)c1,.,-2,-40,-17,.
CCN(C(=O)COC(=O)CCCOc1ccc(Cl)cc1C)c1c(N)n(Cc2ccccc2)c(=O)[nH]c1=O,.,-6,-2,5,.
CCc1noc(C)c1C(=O)Oc1ccc(N(C)S(=O)(=O)c2ccc(C)cc2)cc1,.,.,29,.,.
FC(F)(F)c1ccc(-c2nnc(-c3ccccn3)c(-c3ccccn3)n2)nc1,17*,-1,12,1,3
COc1ccc(NC(=S)c2ccc(N(C)C)cc2)cc1,-1,7,6,3,.
CCC(=O)OCCNc1cc(Sc2nc3ccccc3s2)c2nonc2c1[N+](=O)[O-],0,4,4,14,.
Cc1ccc(S(=O)(=O)Nc2cc(C(=O)O)ccc2N2CCCCC2)cc1,-11,4,-4,23,.
COC(=O)[C@]12C[C@H](CC(=O)N3CCCCC3)C(=O)N(CCC3=CCCCC3)C1=C[C@H](C1CCCC1)O[C@@H]2C,.,-2,.,-15,.
CC(=O)Nc1ccc(C=NNc2ccc([N+](=O)[O-])cc2S(=O)(=O)Nc2ccccc2C(=O)O)cc1,.,-9,-45,-14,.
CCCOc1ccc(/C=N/NC(=O)CSc2ccccn2)cc1OC,17*,-1,-5,7,9
